Key:
[1] = Inhibition of Proteus mirabilis B4 urease activity using urea as substrate incubated for 30 mins by absorbance based assay
Method in brief: (§1)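 Berthelot ammonia assay with whole-cell P. mirabilis B4, grown overnight in LB at 37 °C, pelleted and resuspended in PBS (0.004 mg mL−1 in phosphate buffer). Cells incubated with compound (10-fold dilutions) and 50 mM urea for 30 min at 37 °C. Phenol/nitroprusside and NaOH/hypochlorite reagents added, 30 min at 37 °C, A636 read. Activity normalised to controls; IC50 by non-linear regression; n = 6.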

Proteus mirabilis [2] = assay: Potency index, ratio of acetohydroxamic acid IC50 to test compound IC50 for inhibition of Proteus mirabilis B4 urease activity using urea as substrate incubated for 30 mins by absorbance based assay; method in brief: as §1
Proteus mirabilis [3] = assay: Antibacterial activity against Proteus mirabilis assessed as inhibition of bacterial growth incubated for 18 hrs by absorbance based plate reader analysis; assay type: functional, organism-based
Method in brief: (§2)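 Broth microdilution in LB: compound in sterile water with 5% (v/v) DMSO, two-fold serial dilutions; subculture at 1 × 10^6 CFU mL−1 added. 37 °C for 18 h, shaken 10 s before each OD600 reading taken at intervals. MIC read visually at 18 h and from growth curves as lowest concentration inhibiting growth. Wells with broth only and with bacteria only as controls.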

HepG2 [4] = assay: Cytotoxicity against human HepG2 cells assessed as effect on cell survival at <1.25 mM measured for 24 hrs by MTT assay; assay type: toxicity, cell-based; conditions: hepg2, 24 h, 1250 µM
Method in brief: (§3)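 HepG2 cells in complete DMEM at 37 °C, 5% CO2, seeded at 1 × 10^4 cells per well. Compounds diluted serially from 10 mM with 1% DMSO in DMEM; 24 h exposure. MTT (1 mg mL−1) for 60 min at 37 °C, dissolved in isopropanol, absorbance read at 590 nm (reference 620 nm). % survival relative to untreated cells; three biological repeats.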

Escherichia coli = assay: Antibacterial activity against Escherichia coli NSM59 assessed as inhibition of bacterial growth incubated for 18 hrs by absorbance based plate reader analysis; assay type: functional, organism-based; method in brief: as §2
HepG2 [5] = assay: Cytotoxicity against human HepG2 cells assessed as effect on cell survival at 10 mM measured within 24 hrs by MTT assay; assay type: toxicity, cell-based; conditions: hepg2, 24 h, 10000 µM; method in brief: as §3
[6] = Hemolytic activity in human erythrocytes at 0.080 to 5 mM incubated for 1 hrs by absorbance based assay; assay type: toxicity, cell-based; conditions: erythrocyte, 5000 µM, dose 0.08-5 mM
Method in brief: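 Pooled heparinised whole blood from three donors; erythrocytes washed three times in saline and diluted to 1% (v/v). Incubated with compound (5–0.08 mM, serial dilution of a 10 mM stock with 1% DMSO in PBS) for 1 h at 37 °C with rotation. Saline and 1% triton as controls. Supernatant absorbance read at 404 nm; % haemolysis relative to lysed cells.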

SMILES	IC50 [1]	Ratio IC50 (Proteus mirabilis [2])	Activity (Proteus mirabilis [3])	Activity (HepG2 [4])	Activity (Escherichia coli)	Activity (HepG2 [5])	Activity [6]
NC(=S)NCc1ccccc1	2.27 10^-5mol/dm3	1.61	–	–	–	–	–
S=C(NCc1cccnc1)NCc1cccnc1	1.4 10^-6mol/dm3	26.1	Moderate_effect	Non-toxic	Moderate_effect	Toxic	Non-toxic
CC(=O)NO [ACETOHYDROXAMIC ACID]	3.66 10^-5mol/dm3	–	Moderate_effect	Non-toxic	Moderate_effect	Toxic	Non-toxic
NC(=S)Nc1ccccc1 [PHENYLTHIOUREA]	9.66 10^-6mol/dm3	0.002	–	–	–	–	–
O=c1c(O)c(-c2ccc(O)c(O)c2)oc2cc(O)cc(O)c12 [QUERCETIN]	8.66 10^-7mol/dm3	0.001	–	–	–	–	–

Reference: ChEMBL document CHEMBL6083216, “Rational design and in vitro testing of new urease inhibitors to prevent urinary catheter blockage” (RSC Med Chem, 2024)
